Measurements of several laboratories.
Target: Delta-type opioid receptor (OPRD1, Homo sapiens, UniProt P41143)

SMILES	test	setting	Ki
Oc1ccc2c3c1O[C@H]1c4ncc(-c5ccccc5)cc4C[C@@]4(OCCCc5cccnc5)[C@@H](C2)N(CC2CC2)CC[C@]314	ligand displacement, radioligand	cell membranes	5.89 nM
CCCC[C@@H](NC(=O)[C@@H](N)Cc1ccc(O)cc1)C(=O)NCC(=O)N[C@@H](Cc1ccc(F)cc1)C(=O)N(C)CCC[C@@]1(c2ccc(F)cc2)OCc2cc(C#N)ccc21	cell-free assay	–	1.4 nM
CCCCCCCCCCCCCCCC(=O)O	ligand displacement, radioligand	cell membranes	5100 nM
Cc1cc(O)cc(C)c1C[C@H](N)C(=O)N1Cc2ccccc2C[C@H]1C(=O)NCC(=O)NCc1ccc(N)cc1	ligand displacement, radioligand	cell membranes	2 nM
CCCC[C@@H](NC(=O)[C@@H](N)Cc1c(C)cc(O)cc1C)C(=O)NCC(=O)N[C@@H](Cc1ccc(F)cc1)C(=O)N(C)CCC[C@@]1(c2ccc(F)cc2)OCc2cc(C#N)ccc21	cell-free assay	–	0.8 nM
Cc1cc(O)cc(C)c1C[C@H](N)C(=O)N1Cc2ccccc2C[C@H]1C(=O)NCC(=O)NCc1ccc(Cl)cc1	ligand displacement, radioligand	cell membranes	0.26 nM
C[C@@H](NC(=O)[C@@H](N)Cc1ccc(O)cc1)C(=O)NCC(=O)N[C@H](CC(=O)NNC(=O)C[C@H](Cc1ccccc1)NC(=O)CNC(=O)[C@@H](C)NC(=O)[C@@H](N)Cc1ccc(O)cc1)Cc1ccccc1	ligand displacement, radioligand	–	0.72 nM
CN(C)C1(CNC(=O)/N=N/c2ccc(F)cc2)CCCCC1	cell-free assay	–	12000 nM
Cc1ccc(CNC(=O)CNC(=O)[C@@H]2Cc3ccccc3CN2C(=O)[C@@H](N)Cc2c(C)cc(O)cc2C)cc1	ligand displacement, radioligand	cell membranes	0.31 nM
Cc1cc(O)cc(C)c1C[C@H](N)C(=O)N[C@H](C)C(=O)NCC(=O)N[C@@H](Cc1ccc(Cl)cc1)C(=O)N(C)CCC[C@@]1(c2ccc(F)cc2)OCc2cc(C#N)ccc21	cell-free assay	–	4 nM
COc1ccsc1CNCC[C@@]1(c2ccccn2)CCOC2(CCCC2)C1	cell-free assay	–	1400 nM
CC(=O)Nc1ccccc1-c1cnc2c(c1)C[C@@]1(OCCCc3ccccc3)[C@H]3Cc4ccc(O)c5c4[C@@]1(CCN3CC1CC1)[C@H]2O5	ligand displacement, radioligand	cell membranes	> 3330 nM
